Tests used:
mouse liver lysates = test: Substrate hydrolysis in mouse liver homogenate with or without Palmostatin B; type: biochemical; conditions: lysate 20 μg; for substrate processing by mouse liver lysates: substrate 5 μM
How it was run: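 Liver from 14-week-old virgin female C57BL/6 mice, washed twice in cold PBS, minced, sonicated in cold PBS, clarified, protein quantified by BCA. Homogenate (20 μg) preincubated with DMSO or Palmostatin B (10 μM) for 30 min on ice, then fluorogenic thioester substrate or colorimetric esterase substrate 4-NPO added (5 μM). Hydrolysis plotted.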

PC3 cell lysate = test: QStE hydrolysis in PC3 cell lysate with inhibitors; type: biochemical, human; conditions: lysate 20 μg, inhibitor 10 μM, 30 min on ice, QStE 5 μM; three replicates
T. gondii lysates = test: In situ depalmitoylase activity in T. gondii lysates; type: biochemical, Toxoplasma gondii; conditions: ASC20KRNT 2.5 μM, Ku80 T. gondii lysate 5 μg, inhibitor 10 μM
TgPPT1 = TgPPT1 (Toxoplasma gondii, UniProt S4UG63); test: Steady-state kinetics of fluorogenic substrate hydrolysis by recombinant TgPPT1; type: biochemical; conditions: QStE 10 μM, TgPPT1 100 nM
[1] = system: HsAPT1, HsAPT2 and TgPPT1; test: Steady-state kinetics, statement made for all three depalmitoylases together; type: biochemical; conditions: all three enzymes
phospholipase A2 (PLA2) = phospholipase A2 (PLA2) (Sus scrofa, UniProt P00592); test: QStE hydrolysis by recombinant PLA2; type: biochemical; conditions: QStE 10 μM, PLA2 500 nM
Sequence of phospholipase A2 (PLA2) (P00592 23-146): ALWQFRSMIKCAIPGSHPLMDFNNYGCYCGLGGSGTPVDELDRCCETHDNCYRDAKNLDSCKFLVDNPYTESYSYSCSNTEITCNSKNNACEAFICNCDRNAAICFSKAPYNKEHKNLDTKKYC

[2] = molecular target: T1, monoacylglycerol lipase (MGLL) (Homo sapiens, UniProt Q99685); test: QStE hydrolysis by recombinant MGLL; type: biochemical; conditions: QStE 10 μM, MGLL 500 nM
T1 sequence (Q99685 1-303): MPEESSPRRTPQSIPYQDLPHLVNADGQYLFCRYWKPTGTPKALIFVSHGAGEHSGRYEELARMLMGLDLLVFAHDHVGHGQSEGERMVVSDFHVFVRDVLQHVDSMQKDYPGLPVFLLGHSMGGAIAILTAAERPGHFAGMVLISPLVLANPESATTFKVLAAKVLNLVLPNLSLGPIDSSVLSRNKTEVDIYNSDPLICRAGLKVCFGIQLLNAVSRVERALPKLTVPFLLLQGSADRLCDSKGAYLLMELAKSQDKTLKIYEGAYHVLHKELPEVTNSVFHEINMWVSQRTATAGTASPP

HsAPT1 = HsAPT1 (Homo sapiens, UniProt O75608); test: Steady-state kinetics of fluorogenic substrate hydrolysis by recombinant HsAPT1; type: biochemical; conditions: QStE 10 μM, HsAPT1 50 nM
Sequence of HsAPT1 (O75608 whole entry): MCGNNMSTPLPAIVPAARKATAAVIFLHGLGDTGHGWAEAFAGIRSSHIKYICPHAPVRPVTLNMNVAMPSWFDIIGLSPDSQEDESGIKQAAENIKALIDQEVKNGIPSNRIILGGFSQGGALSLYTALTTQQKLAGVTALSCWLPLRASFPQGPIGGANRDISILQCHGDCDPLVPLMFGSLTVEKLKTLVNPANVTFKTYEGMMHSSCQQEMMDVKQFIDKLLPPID

[3] = Solubility of the quenched substrates in buffer; type: physicochemical; conditions: method not described

## CCCCCCCC(=O)Oc1ccc([N+](=O)[O-])cc1 [4-NPO, 4-nitrophenyl octanoate]
Mouse liver lysates
  substrate processing by mouse liver lysates: more effectively processed

## CCCCCCCCCCCCCCCCS(=O)(=O)F [HDSF, hexadecylsulfonyl fluoride]
PC3 cell lysate
  effect of inhibitor on QStE processing in PC3 cell lysate: only minor reductions

## O=C(CN1CCN(C(=O)c2ccco2)CC1)Nc1cc(C(F)(F)F)ccc1Cl [ML348]
PC3 cell lysate
  effect of inhibitor on QStE processing in PC3 cell lysate: only minor reductions

## COc1ccc(N2CCN(C(=O)c3cc4c(s3)-c3ccccc3S(=O)(=O)C4)CC2)cc1 [ML349]
PC3 cell lysate
  effect of inhibitor on QStE processing in PC3 cell lysate: only minor reductions

## O=S(=O)(F)Cc1ccccc1 [PMSF, phenylmethylsulfonyl fluoride]
PC3 cell lysate
  effect of inhibitor on QStE processing in PC3 cell lysate: did not reduce

## CCCCCCCCCC[C@@H]1C(=O)O[C@H]1CCc1ccc(OC)c(OC)c1 [PalmB, Palmostatin B]
Mouse liver lysates; inhibitor 10 μM, 30 min on ice, 4-NPO 5 μM
  effect of inhibitor on 4-NPO processing in mouse liver lysates: only slightly reduced
Mouse liver lysates; inhibitor 10 μM, 30 min on ice, QStE 5 μM
  effect of inhibitor on QStE processing in mouse liver lysates: completely blocked
PC3 cell lysate
  effect of inhibitor on QStE processing in PC3 cell lysate: completely block
T. gondii lysates
  effect of inhibitor on activity in T. gondii lysate: completely abolished

## CN(C)c1ccc(/N=N/c2ccc(C(=O)NCCCn3cc(CCCCCCCCCCCCCCCC(=O)SC[C@H](NC(=O)c4cc5ccc(O)cc5oc4=O)C(=O)N4CCOCC4)nn3)cc2)cc1 [QStE, (R)-S-(2-(7-hydroxy-2-oxo-2H-chromene-3-carboxamido)-3-morpholino-3-oxopropyl) (E)-16-(1-(3-(4-((4-(dimethylamino)phenyl)diazenyl)benzamido)propyl)-1H-1,2,3-triazol-4-yl)hexadecanethioate]
Mouse liver lysates
  substrate processing by mouse liver lysates: robust processing
TgPPT1
  QStE hydrolysis by TgPPT1, specificity panel: readily hydrolyzed
[1]
  catalytic efficiency for QStE compared to QSE, times greater: 10-30 times
Phospholipase A2 (PLA2)
  QStE hydrolysis by PLA2: not hydrolyzed
[2]
  QStE hydrolysis by MGLL: not hydrolyzed
HsAPT1
  QStE hydrolysis by APT1, specificity panel: readily hydrolyzed
[3]; aqueous buffer
  soluble in aqueous buffer at concentrations up to: up to 100 μM
[3]; buffer with CHAPS, 10 mM
  soluble in detergent supplemented buffer at concentrations up to: up to 500 μM

From publication PMC6338520 (Cell chemical biology, 2018)
